# Screening data from PubChem.
# Rows were chosen to be rich in hits. Some 1.2% of all compounds tested hit in one or more screens of this group.
# proCasp3 act: activates human procaspase-3; P42574; recombinant procaspase-3 D3A, Ac-DEVD-pNA absorbance 405 nm; activation, % at 8.5 µM; hit rate 0.11% among 330,000;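 active = activation above the mean of all tested compounds plus 3 SD, cut at about 21% in these data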;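 note: 0% = DMSO alone and 100% = DMSO wells spiked with extra 5 µM PC-3 D3A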
#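 assay system = Procaspase-3 D3A mutant | signal = absorbance at 405 nm, 0 and 120 min | times = 1 h preincubation plus 2 h reaction at 25 °C | repeats = single replicate | read-out = % activation between DMSO and enzyme-spiked controls | medium = Zinc-free HEPES saline buffer with Triton X-100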
# Lipid droplet: hepatic lipid droplet formation modulation | AML12 mouse hepatocytes, oleate lipid droplets, BODIPY imaging | inhibition, % at 6.5 µM | hit rate 0.4% among 240,000 | AID 1656;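 active = lipid droplet intensity inhibited by at least 50%, with more than 500 cells counted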
#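 Material: mouse AML12 hepatocyte cell line, fixed after treatment; Timing: compound with oleate, overnight; Technique: high-content imaging of BODIPY-stained droplets and DAPI nuclei; Probe or stimulus: oleate, 100 µM final; Dosing: compound at 6.5 µM only.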
# p-CIP stab down: lowers stability of the mouse p/CIP coactivator protein; Q05BA5; F442A p/CIP-EGFP cells, EGFP fluorescence, 16 h; decrease of EGFP signal, % at 10 µM; hit rate 0.01% among 290,000;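 active = EGFP signal decrease of at least 30% at 10 µM or well 3 SD below plate mean, unless failing retest; inactive = the rest, including hits failing retest or dose response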
# FXN GAA850 act: increases GAA850 frataxin promoter reporter activity. activation, % at 6 µM. hit rate 0.56% among 360,000. HEK293 lucGAA850 FXN promoter luciferase reporter, 24 h; percent of 10 µM SAHA response;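 active = activation above the average of all compounds screened plus 3 SD, cutoff fixed separately per campaign, cut at about 7.5% in these data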;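 note: 0% = DMSO wells and 100% = 10 µM SAHA wells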
# Rce1 inh: yeast Ras-converting enzyme inhibition | yeast membranes, quenched prenylated peptide cleavage fluorescence | calls only | hit rate 0.27% among 290,000 | Q03530;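 active = fall in fluorescence gain of 50% or more versus controls, with final raw signal at or below 3038400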;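 note: plate controls were neutral control wells for no effect and wells lacking membranes for full effect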
# Target sequence (Q03530 whole entry, looked up): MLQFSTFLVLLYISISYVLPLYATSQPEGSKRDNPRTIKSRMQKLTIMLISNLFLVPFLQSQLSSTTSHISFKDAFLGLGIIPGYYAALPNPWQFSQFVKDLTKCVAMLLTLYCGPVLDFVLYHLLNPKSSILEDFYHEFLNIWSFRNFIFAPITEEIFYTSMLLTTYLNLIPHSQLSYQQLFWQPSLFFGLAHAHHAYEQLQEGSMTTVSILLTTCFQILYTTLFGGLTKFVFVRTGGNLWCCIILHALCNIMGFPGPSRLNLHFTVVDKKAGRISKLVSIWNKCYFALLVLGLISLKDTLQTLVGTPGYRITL
# procasp7 counter: counter-screen: procaspase-7 (human) activation | hit rate 0.093% among 330,000 | recombinant procaspase-7, Ac-DEVD-pNA absorbance 405 nm; D23A/D198A/D206A triple mutant, cannot self-cleave; scale: DMSO 0, 5 µM enzyme 100 | activation, % at 8.5 µM | P55210;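 active = percent activation above the screen-wide mean plus 3 SD, cut at about 25% in these data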
# Target sequence (P55210 whole entry D23A/D198A/D206A): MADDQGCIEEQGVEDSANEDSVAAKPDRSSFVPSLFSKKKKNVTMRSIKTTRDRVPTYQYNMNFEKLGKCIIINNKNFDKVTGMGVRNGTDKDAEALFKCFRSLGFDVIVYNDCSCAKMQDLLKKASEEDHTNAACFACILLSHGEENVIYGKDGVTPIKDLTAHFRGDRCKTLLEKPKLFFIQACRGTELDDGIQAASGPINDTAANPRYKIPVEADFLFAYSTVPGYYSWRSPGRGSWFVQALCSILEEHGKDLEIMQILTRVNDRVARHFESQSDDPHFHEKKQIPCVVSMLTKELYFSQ
#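 Assay system: Uncleavable procaspase-7 mutant enzyme; Input: 2 µM procaspase-7 mutant as dispensed; Also added: DEVD-pNA substrate; Medium: Zinc-free HEPES pH 7.4 with 300 mM NaCl, 0.01% Triton X-100; Timing: 1 h compound preincubation, 2 h substrate cleavage, 25 °C; Measured by: Epi-absorbance of released pNA at 405 nm, two timepoints.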
# GAA30 FXN cntr: counter-screen for GAA850 frataxin promoter activators: GAA30 promoter activation | shares compounds with FXN GAA850 act | HEK293 lucGAA30 FXN promoter luciferase, 24 h; DMSO = 0%, 5 µM ipriflavone = 100% | activation, % at 6 µM | hit rate 66% among 1,900 | AID 588350;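 active = mean activation above the mean of solvent-only control wells plus 3 SD, cut at about 22% in these data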;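 note: counterscreen of GAA850 promoter hits where activity marks nonselective or luminescence artifacts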
# FXN GAA850 conf: confirmation of GAA850 frataxin (FXN) promoter activators; shares compounds with FXN GAA850 act; HEK293 lucGAA850 FXN promoter luciferase reporter, 24 h; 100% = activation by SAHA; activation, % at 6 µM; hit rate 86% among 1,900;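 active = mean activation above a set limit taken from the primary screen, cut at about 8% in these data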;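 note: 0% = DMSO wells and 100% = 10 µM SAHA wells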
# Numbers without * were called inactive; i = inactive; x = not tested or not shown.
SMILES,proCasp3 act,Lipid droplet,p-CIP stab down,FXN GAA850 act,Rce1 inh,procasp7 counter,GAA30 FXN cntr,FXN GAA850 conf
c1ccc(OCCCn2nnc(-c3ccc(N4CCOCC4)cc3)n2)cc1,-4.5,1.7,-3.5,8.6*,i,12.3,19.9,8.6*
O=C(Nc1ccc(N2CCCCC2)cc1)c1ccc([N+](=O)[O-])o1,7.5,7.2,-6.7,12.8*,x,-6.9,114.2*,67.4*
Cc1cccc(NC(=O)Nc2cccc(C#N)c2)n1,10.2,26.1,-1.1,8.0*,i,-3.3,90.3*,70.3*
Cn1cc(Cc2ccc(C(=O)NC34CC5CC(CC(C5)C3)C4)cn2)c2ccccc21,x,x,x,1.1,x,x,x,x
Cc1ccc(C)c(OCc2cc(C(=O)N3CC[C@@H]4CCCC[C@H]4C3)no2)c1,3.9,-33.6,-8.7,3.9,i,3.8,x,x
CN1CCCCC1(C)C(=O)NCc1ccc(C(C)(C)C)cc1 (centres undefined),x,x,x,1.3,x,x,x,x
CCOc1ccc2cc(C#N)c(SCC(=O)N3CCOCC3)nc2c1,-5.6,3.2,-14.2,9.7*,i,-4.3,133.1*,45.6*
Cc1ccc(S(=O)(=O)CCC(=O)OC(C)C(=O)N2CCc3ccccc32)cc1 (centres undefined),-2.7,x,x,0.4,i,-0.5,x,x
COc1ccc(C(=O)/C=C/Sc2nc3ccccc3o2)cc1,-7.0,-10.9,-13.9,9.8*,i,-5.3,4.8,5.3
COc1ccccc1-c1ccc2c(c1)C(C)(Cc1ccc(F)c(Cl)c1)C(=O)N2 (centres undefined),x,x,x,13.4*,x,x,9.2,8.5*
COc1ccc(/C=C/C(=O)Nc2ccc(-n3nncc3-c3ccc(OC)c(OC)c3)cc2)cc1OC,1.7,17.2,-11.8,8.9*,i,-8.7,22.5*,17.1*
COc1cccc(C(=O)Oc2c(CN3CCOCC3)cc(Cl)c3cccnc23)c1,-3.3,-2.6,7.2,8.2*,i,-5.6,16.1,8.3*
CC1CCCN(c2nc3ccsc3c(=O)s2)C1 (centres undefined),1.5,-24.2,2.2,11.2*,i,2.9,82.1*,35.2*
CCOc1ccc(NC2=CC(=O)CCC2)cc1,4.2,-7.4,0.9,-0.9,i,-9.1,x,x
CC(NC(=O)Cn1ccsc1=N)C12CC3CC(CC(C3)C1)C2 (centres undefined),-8.5,x,2.9,1.9,x,6.2,x,x
CC(=O)c1sc(NC(=O)C(C)C)nc1C,-4.2,x,1.7,0.2,i,-0.6,x,x
CNc1cncc(-c2ccc(CN3CCOCC3)cc2)n1,x,x,x,0.1,x,x,x,x
CC(NC(=O)CSC(=S)N(C)C)C12CC3CC(CC(C3)C1)C2 (centres undefined),x,-0.8,-17.0,9.4*,x,x,31.4*,14.5*
O=C(COc1ccc(F)cc1)Nc1ccc2c(c1)OCCO2,1.7,8.8,12.0,7.7*,i,3.4,76.8*,22.4*
O=C(CCNS(=O)(=O)c1ccc(Br)cc1)NCCc1ccc(Cl)cc1,2.2,-8.0,-11.0,-1.6,i,15.2,x,x
COCC(=O)Nc1nnc(-c2ccc(C(C)(C)C)cc2)s1,4.2,1.7,-1.8,8.3*,i,-8.7,124.4*,37.0*
COc1ccc(Br)cc1C(=O)Nc1ccc(NC(=O)c2ccco2)cc1,11.3,-3.0,3.9,2.2,i,12.5,x,x
Cc1cc(-c2ccc(Cl)cc2)c(C#N)c(N)n1,-2.5,8.7,-9.8,8.2*,x,5.6,16.1,15.0*
COc1ccccc1-c1ccc2c(c1)C(C)(Cc1cc(Cl)ccc1C(F)(F)F)C(=O)N2 (centres undefined),x,x,x,-0.6,x,x,x,x
CCc1nc2ccc(C(=O)NCCOc3ccc(OC)cc3)cn2c1N(CC)Cc1ccc(OC)c(OC)c1,x,x,x,8.4*,x,x,4.6,4.2
SMILES,proCasp3 act,Lipid droplet,p-CIP stab down,FXN GAA850 act,Rce1 inh,procasp7 counter,GAA30 FXN cntr,FXN GAA850 conf
O=C(Nc1ccc(N2CCCC2)c(Cl)c1)c1ccc([N+](=O)[O-])o1,x,8.2,-18.2,17.9*,x,x,117.7*,69.9*
CCOc1cc([N+](=O)[O-])c2nc(N)sc2c1,-3.8,2.9,0.8,7.9*,i,5.4,39.5*,19.4*
CCN1C(=O)[C@H]2[C@@H](c3ccc(C(F)(F)F)cc3)N[C@]3(CCCN(Cc4ccc(Cl)cc4)C3=O)[C@H]2C1=O,x,x,x,-4.3,x,x,x,x
COc1cc(OC)nc(Nc2nc(C(N)COCc3ccccc3)cs2)n1 (centres undefined),x,x,x,7.6*,x,x,22.6*,14.2*
N#CCC(=O)N/N=C/c1ccc(Cl)cc1,-6.2,6.1,0.0,3.1,i,-4.6,x,x
O=C(Nc1ccccc1C(=O)O)c1ccc(NC(=O)C2CC2)cc1,1.6,-10.8,-2.2,1.6,i,1.5,x,x
C[C@H](CO)N1C[C@H](C)[C@H](CN(C)Cc2cccc(O)c2)OCc2ccccc2-c2c(n(C)c3ccccc23)C1=O,x,x,x,0.4,x,x,x,x
COc1cc(/C=N/NC(=O)c2ccccn2)ccc1OC(=O)c1cccs1,2.4,19.7,-6.0,3.5,i,1.1,x,x
Cc1ccc(-c2nc(NCCCO)c3ccccc3n2)cc1,11.7,6.2,-9.8,3.1,i,-4.8,x,x
COc1ccc(NC(=O)c2cc(C3CCCCN3C(=O)c3cccs3)on2)c(C)c1 (centres undefined),x,x,x,0.9,x,x,x,x
Clc1ccccc1Cn1nnc(-c2ccccc2)n1,-1.0,12.6,0.6,1.8,i,6.0,x,x
CCN(C[C@H]1N[C@@](CC)(C(=O)OC)[C@H]2C(=O)N(Cc3ccccc3)C(=O)[C@@H]12)S(=O)(=O)c1ccc(C)cc1,7.2,x,x,10.1*,x,6.6,11.0,8.1*
Cc1ccc(C)c(C(=O)Cn2ncc(Cl)c(Cl)c2=O)c1,-5.3,-8.4,-5.2,6.2,i,4.6,x,x
COc1cc2c(cc1OC)-c1cc(NC3CC3)nc(=O)n1CC2,-0.4,3.4,0.7,3.0,i,16.4,x,x
CC1(C(=O)Nc2ccc(Cl)c(Cl)c2)CCN1C(=O)Cc1ccc(-c2ccccc2)cc1 (centres undefined),x,x,x,1.5,x,x,x,x
COc1cccc2sc3ccc(NCCC4CCCN4C)cc3c(=O)c12 (centres undefined),0.8,15.3,-3.2,2.0,i,-6.1,x,x
COc1ccc(CCCNC(=O)C2(C)Cc3c(-c4ccc5c(c4)OCO5)ccnc3O2)cc1 (centres undefined),x,x,x,-4.0,x,x,x,x
